Measured values published in ChEMBL document CHEMBL1152681, “Natural and synthetic 2'-hydroxy-chalcones and aurones: synthesis, characterization and evaluation of the antioxidant and soybean lipoxygenase inhibitory activity” (Bioorg Med Chem, 2009).

Tests used:
[1] = Antioxidant activity assessed as inhibition of AAPH-induced lipid peroxidation at 10 uM by uV spectrophotometry; type: functional
Outline: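 Aqueous linoleic acid dispersion (16 mM, 10 µL) in 0.05 M phosphate buffer pH 7.4, prethermostated at 37 °C. Oxidation started under air with AAPH (40 mM solution, 50 µL) and run with 10 µL compound aliquots. The control contained the same DMSO level. The rate of conjugated diene hydroperoxide formation was followed by the rise in absorbance at 234 nm at 37 °C.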

[2] = Antioxidant activity assessed as superoxide anion radical scavenging activity at 10 uM; type: functional
Outline: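 Non-enzymatic superoxide generation from PMS/NADH/air-oxygen, measured by NBT reduction. Compounds preincubated 2 min before NADH was added. Mixture of 3 µM PMS, 78 µM NADH and 25 µM NBT in phosphate buffer pH 7.4, incubated 2 min at room temperature. Absorbance read at 560 nm against a PMS-containing blank. Caffeic acid was the standard.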

[3] = Antioxidant activity assessed as hydroxyl radical scavenging activity at 100 uM; type: functional
Outline: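 Fe3+/ascorbic acid-generated hydroxyl radicals detected by the Nash method as formaldehyde formed from DMSO oxidation. The mixture held EDTA 0.1 mM, Fe3+ 167 µM, DMSO 33 mM, test compound 0.1 mM and ascorbic acid 10 mM in 50 mM phosphate buffer pH 7.4. Incubated 30 min at 37 °C, then stopped with CCl3COOH (17% w/v). Trolox was the standard.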

[4] = Antioxidant activity assessed as hydrogen peroxide scavenging activity by peroxyoxalate chemiluminescent method; type: functional
[5] = system: Radical scavenging activity; experiment: Antioxidant activity assessed as DPPH radical scavenging activity at 100 uM after 20 mins; type: functional
Outline: (§1)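 DPPH (0.05 mM) in absolute ethanol; compounds in DMSO added to final 0.1 mM. Mixture shaken vigorously and left 20 min or 60 min. Absorbance read at 517 nm and percent activity calculated. Three replicates, averaged.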

[6] = system: Radical scavenging activity; experiment: Antioxidant activity assessed as DPPH radical scavenging activity at 50 uM after 20 mins; type: functional
[7] = system: Radical scavenging activity; experiment: Antioxidant activity assessed as DPPH radical scavenging activity at 100 uM after 60 mins; type: functional; outline: as §1
[8] = Inhibition of soybean 5-lipoxygenase by UV-absorbance based enzyme assay; set-up: species or system Glycine max
Outline: (§2)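 Soybean lipoxygenase (enzyme solution 1/9 × 10^-4 w/v in saline) incubated at room temperature with sodium linoleate and compound in DMSO, in Tris buffer pH 9. Conversion to 13-hydroperoxylinoleic acid recorded at 234 nm and compared with a standard inhibitor.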

[9] = system: Radical scavenging activity; experiment: Antioxidant activity assessed as DPPH radical scavenging activity at 50 uM after 60 mins; type: functional
Glycine max = experiment: Inhibition of soybean 5-lipoxygenase at 100 uM by UV-absorbance based enzyme assay; outline: as §2

SMILES | inhibition [1] [%] | Activity [2] [%] | Activity [3] [%] | IC50 [4] [µM] | Activity [5] [%] | Activity [6] [%] | Activity [7] [%] | IC50 [8] [µM] | Activity [9] [%] | inhibition (Glycine max) [%]
COc1ccc(/C=C2\Oc3ccccc3C2=O)cc1OC [3',4'-DIMETHOXY-AURONE] | 53.3 | 97.4 | 76.7 | 44 |  |  |  |  |  | 
COc1ccc(/C=C2\Oc3ccccc3C2=O)cc1 [4'-METHOXY-AURONE] | 64.6 | 81.6 | 76.4 | 291 | 5.1 | 13.9 | 23.8 | 70 | 0 | 
O=C1/C(=C/c2ccc(Cl)cc2)Oc2ccccc21 | 46.4 | 89.5 | 0 | 4140 | 49.3 | 11.1 | 76.2 |  | 10.3 | 26.4
COc1cc(OC)c2c(c1)O/C(=C\c1ccccc1OC)C2=O | 87.1 | 55.3 | 77.9 | 2400 | 1.8 | 4.2 | 30.8 | 100 | 0 | 
COCOc1cc(OCOC)c2c(c1)O/C(=C\c1ccc(OCOC)c(OCOC)c1)C2=O |  |  |  |  |  |  |  |  |  | 0
COc1ccc(/C=C/C(=O)c2c(O)cc(OC)cc2OC)cc1 [FLAVOKAWAIN A] | 80.9 | 50 | 78.7 | 456 | 6.3 | 0 | 40.8 |  | 0 | 2.3
COc1cc(O)c(C(=O)/C=C/c2ccccc2OC)c(OC)c1 | 68.4 | 89.5 | 0 | 503 | 15.1 | 9.7 | 47.7 |  | 5.9 | 20
COc1cc(O)c(C(=O)/C=C/c2ccc(C)cc2)c(OC)c1 | 100 | 100 | 100 | 665 | 9.6 | 0 | 24.6 | 53 | 0 | 
O=C1/C(=C/c2ccc(O)c(O)c2)Oc2cc(O)cc(O)c21 | 77.8 |  |  |  | 84.9 |  | 97.7 |  |  | 0
COc1cc(O)c(C(=O)/C=C/c2ccc(OC)c(OC)c2)c(OC)c1 | 73.6 | 86.8 | 42.2 | 88 | 12.9 | 0 | 20.8 |  | 0 | 1.6
COc1cc(OC)c2c(c1)O/C(=C\c1ccc(C)cc1)C2=O | 72 | 97.4 | 100 |  | 8.5 | 0 | 29.2 |  | 0 | 0
COc1ccc(/C=C/C(=O)c2ccccc2O)cc1OC | 64.6 | 100 | 84.1 | 228 | 6.3 | 0 | 28.5 | 67.5 | 0 | 
COc1cc(O)c(C(=O)/C=C/c2ccc(Cl)cc2)c(OC)c1 | 42.7 | 100 | 100 | 657 | 15.1 | 0 | 46.9 | 82 | 0 | 
COc1cccc(/C=C/C(=O)c2ccccc2O)c1 | 75.8 | 97.4 | 57 | 940 | 0 | 0 | 34.6 |  | 0 | 36.4
O=C(/C=C/c1ccc(O)c(O)c1)c1c(O)cc(O)cc1O [3,4,2',4',6'-PENTAHYDROXYCHALCONE] | 0 |  |  | 76 | 100 |  | 94.9 |  |  | 0
Cc1ccc(/C=C2\Oc3ccccc3C2=O)cc1 | 43.1 | 68.4 | 84.5 | 2010 | 23.9 | 5.6 | 49.2 |  | 29.4 | 32.4
CC1=C(/C=C/C(C)=C/C=C/C(C)=C/C=C/C=C(C)/C=C/C=C(C)/C=C/C2=C(C)CCCC2(C)C)C(C)(C)CCC1 [BETA CAROTENE] |  |  |  | 16.9 |  |  |  |  |  | 
O=C(O)/C=C/c1ccc(O)c(O)c1 [CAFFEIC ACID] |  | 5.5 |  |  |  |  |  | 600 |  | 
COCOc1cc(O)c(C(=O)/C=C/c2ccc(OCOC)c(OCOC)c2)c(OCOC)c1 | 77.1 | 50 | 100 |  | 42.6 | 5.6 | 65.4 |  | 0 | 14.1
Cc1c(C)c2c(c(C)c1O)CCC(C)(C(=O)O)O2 (stereo unspecified) | 63 |  | 73.4 |  |  |  |  |  |  | 
COc1ccc(/C=C2\Oc3cc(OC)cc(OC)c3C2=O)cc1 [4,4',6-TRIMETHOXY-AURONE] | 42.6 | 63.2 | 100 | 1090 | 0 | 2.8 | 11.5 | 50 | 0 | 
CC(Cc1ccc(O)c(O)c1)C(C)Cc1ccc(O)c(O)c1 (stereo unspecified) [NORDIHYDROGUAIARETIC ACID] |  |  |  |  | 81 | 84 | 83 | 40 | 83 | 
COc1ccccc1/C=C1\Oc2ccccc2C1=O [(Z)-2'-METHOXYAURONE] | 71.1 | 73.7 | 100 | 466 | 25 | 4.2 | 43.1 |  | 0 | 39.9
COc1ccccc1/C=C/C(=O)c1ccccc1O | 43.1 | 92.1 | 100 | 599 | 11.8 | 0 | 57.7 | 100 | 0 | 
O=c1c(O)c(-c2ccc(O)c(O)c2)oc2cc(O)cc(O)c12 [QUERCETIN] |  |  |  | 162 |  |  |  |  |  | 
COc1ccc(/C=C/C(=O)c2ccccc2O)cc1 | 61.6 | 73.7 | 100 | 500 | 0 | 0 | 40.8 |  | 0 | 5
COc1cccc(/C=C2\Oc3ccccc3C2=O)c1 [3'-METHOXY-AURONE] | 62.3 | 50 | 57.8 | 1990 | 87.9 | 11.1 | 83.8 |  | 0 | 34.9
O=C(/C=C/c1ccc(Cl)cc1)c1ccccc1O | 74.4 | 84.2 | 100 | 713 | 0 | 0 | 40.8 | 56 | 0 | 
COc1cc(OC)c2c(c1)O/C(=C\c1ccc(Cl)cc1)C2=O | 82.9 | 84.2 | 91.5 |  | 6.3 | 0 | 20.8 |  | 0 | 7.8
Cc1ccc(/C=C/C(=O)c2ccccc2O)cc1 | 49.6 | 84.2 | 100 | 1040 | 0 | 0 | 43.8 | 52.5 | 1.5 | 
